Reference: ChEMBL document CHEMBL1144714, “Reaction of rosmarinic acid with nitrite ions in acidic conditions: discovery of nitro- and dinitrorosmarinic acids as new anti-HIV-1 agents” (J Med Chem, 2008)
pEC50, pIC50: −log10 of the molar value.

Tests used:
[1] = target: T1, Human immunodeficiency virus type 1 integrase (Human immunodeficiency virus 1, UniProt Q7ZJM1); assay: Inhibition of HIV1 integrase using labelled oligonucleotide substrate by ELISA
[2] = target: T1, Human immunodeficiency virus type 1 integrase; assay: Inhibition of HIV1 integrase using labelled oligonucleotide substrate in presence of bovine serum albumin by ELISA
[3] = target: T1, Human immunodeficiency virus type 1 integrase; assay: Inhibition of HIV1 integrase 3'-processing activity using labelled oligonucleotide substrate by ELISA
[4] = target: T1, Human immunodeficiency virus type 1 integrase; assay: Inhibition of HIV1 integrase strand transfer activity using labelled oligonucleotide substrate by ELISA
[5] = Selectivity index, ratio of CC50 for human MT4 cells to EC50 for HIV1 3B; type: functional
Procedure, shortened: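 Ratio CC50/EC50 from parallel MT-4/MTT assays. CC50 comes from uninfected MT-4 cells and EC50 from MT-4 cells infected with 100–300 CCID50 of HIV-1 IIIB. Both assays used 5-fold serial dilutions.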

[6] = target: T1, Human immunodeficiency virus type 1 integrase; assay: Inhibition of HIV1 integrase using labelled U5A/U5B double stranded DNA substrate
[7] = test system: Human immunodeficiency virus 1; assay: Antiviral activity against HIV1 3B infected in human MT4 cells assessed as reduction of virus-induced cytopathogenicity by MTT assay; type: functional, organism-based; conditions: Human immunodeficiency virus 1, 3B
Procedure, shortened: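 MT-4 lymphocytes infected with 100–300 CCID50 of HIV-1 IIIB stock (CCID50 titrated on MT-4 cells), in the presence of 5-fold serial compound dilutions. Protection against virus-induced cytopathic effect read by MTT reduction to formazan, measured spectrophotometrically. EC50 = concentration giving 50% protection against CPE.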

Albumin = Albumin (Bos taurus, UniProt P02769); assay: Binding affinity to BSA by fluorescence quenching assay; type: ADME; conditions: cattle, isolated protein
Procedure, shortened: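 BSA tryptophan fluorescence quenching at pH 7.4 on binding of the compound. Data fitted as Stern–Volmer plots, and the slope of the linear fit was taken as the quenching constant.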

[8] = Cytotoxicity against human MT4 cells by MTT method; type: cell-based
Procedure, shortened: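 Uninfected MT-4 lymphocytes run in parallel with the antiviral assay, with 5-fold serial compound dilutions. Viability read by MTT reduction to formazan, measured spectrophotometrically. CC50 = concentration reducing MT-4 viability by 50%.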

[9] = target: Human immunodeficiency virus type 1 reverse transcriptase (Human immunodeficiency virus 1, UniProt Q72547); assay: Inhibition of HIV1 reverse transcriptase

T1 sequence (Q7ZJM1 whole entry): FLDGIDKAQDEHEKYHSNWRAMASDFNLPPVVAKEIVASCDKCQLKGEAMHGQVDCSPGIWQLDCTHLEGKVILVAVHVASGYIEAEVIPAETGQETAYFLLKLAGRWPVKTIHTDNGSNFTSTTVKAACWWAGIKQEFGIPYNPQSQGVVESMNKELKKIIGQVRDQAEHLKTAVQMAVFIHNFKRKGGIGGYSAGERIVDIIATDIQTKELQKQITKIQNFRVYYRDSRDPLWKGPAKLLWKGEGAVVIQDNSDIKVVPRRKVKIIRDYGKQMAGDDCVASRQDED
Chain of Albumin (P02769 whole entry): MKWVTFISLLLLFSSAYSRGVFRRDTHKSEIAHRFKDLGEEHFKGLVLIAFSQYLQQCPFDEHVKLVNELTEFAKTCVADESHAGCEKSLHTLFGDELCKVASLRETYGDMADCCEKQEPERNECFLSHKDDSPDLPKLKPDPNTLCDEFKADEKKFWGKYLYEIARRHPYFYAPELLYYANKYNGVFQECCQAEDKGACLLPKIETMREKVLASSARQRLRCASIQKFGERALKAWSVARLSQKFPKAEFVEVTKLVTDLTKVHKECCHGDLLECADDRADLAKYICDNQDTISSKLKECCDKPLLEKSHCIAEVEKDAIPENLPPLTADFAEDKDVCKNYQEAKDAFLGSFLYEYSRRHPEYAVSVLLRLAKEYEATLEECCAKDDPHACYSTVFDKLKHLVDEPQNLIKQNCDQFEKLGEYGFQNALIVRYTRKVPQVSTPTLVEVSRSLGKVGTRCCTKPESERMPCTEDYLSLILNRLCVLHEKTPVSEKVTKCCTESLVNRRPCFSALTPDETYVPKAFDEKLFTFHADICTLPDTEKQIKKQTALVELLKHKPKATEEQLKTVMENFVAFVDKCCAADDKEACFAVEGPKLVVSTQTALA

Row | pIC50 [2] | pIC50 [9] | Compound | pIC50 [1] | pIC50 [3] | pIC50 [4] | Ratio CC50/EC50 [5] | pIC50 [6] | pEC50 [7] | K (Albumin) | CC50 [8]
1 | 4.26 | – | O=C(/C=C/c1ccc(O)c(O)c1)O[C@H](Cc1cc(O)c(O)cc1[N+](=O)[O-])C(=O)O | 5.85 | < 3.61 | 5.43 | 4 | 7.59 | 4.41 | 17460 10^3/M | 160 µM
2 | – | – | O=C(NCc1ccc(F)cc1)c1nc(N2CCCCS2(=O)=O)c2cccnc2c1O | – | – | – | 457 | – | – | – | 2.2 µM
3 | 4.20 | 4.00 | O=C(/C=C/c1ccc(O)c(O)c1)O[C@H](Cc1ccc(O)c(O)c1)C(=O)O [ROSMARINIC ACID] | – | – | – | – | – | < 4.26 | – | 55 µM

Row | Compound | pIC50 [2] | pIC50 [9] | pIC50 [1] | pIC50 [3] | pIC50 [4] | Ratio CC50/EC50 [5] | pIC50 [6] | pEC50 [7] | K (Albumin) | CC50 [8]
4 | O=C(/C=C/c1cc(O)c(O)cc1[N+](=O)[O-])O[C@H](Cc1cc(O)c(O)cc1[N+](=O)[O-])C(=O)O | 4.68 | – | 6.82 | 4.28 | 7.15 | 3.8 | 7.52 | 4.92 | 3300 10^3/M | 45.5 µM
